{"data": "Assay results of several laboratories", "target": "Serine/threonine-protein kinase D3 (PRKD3, Homo sapiens, UniProt O94806)", "One construct used (O94806 1-890)": "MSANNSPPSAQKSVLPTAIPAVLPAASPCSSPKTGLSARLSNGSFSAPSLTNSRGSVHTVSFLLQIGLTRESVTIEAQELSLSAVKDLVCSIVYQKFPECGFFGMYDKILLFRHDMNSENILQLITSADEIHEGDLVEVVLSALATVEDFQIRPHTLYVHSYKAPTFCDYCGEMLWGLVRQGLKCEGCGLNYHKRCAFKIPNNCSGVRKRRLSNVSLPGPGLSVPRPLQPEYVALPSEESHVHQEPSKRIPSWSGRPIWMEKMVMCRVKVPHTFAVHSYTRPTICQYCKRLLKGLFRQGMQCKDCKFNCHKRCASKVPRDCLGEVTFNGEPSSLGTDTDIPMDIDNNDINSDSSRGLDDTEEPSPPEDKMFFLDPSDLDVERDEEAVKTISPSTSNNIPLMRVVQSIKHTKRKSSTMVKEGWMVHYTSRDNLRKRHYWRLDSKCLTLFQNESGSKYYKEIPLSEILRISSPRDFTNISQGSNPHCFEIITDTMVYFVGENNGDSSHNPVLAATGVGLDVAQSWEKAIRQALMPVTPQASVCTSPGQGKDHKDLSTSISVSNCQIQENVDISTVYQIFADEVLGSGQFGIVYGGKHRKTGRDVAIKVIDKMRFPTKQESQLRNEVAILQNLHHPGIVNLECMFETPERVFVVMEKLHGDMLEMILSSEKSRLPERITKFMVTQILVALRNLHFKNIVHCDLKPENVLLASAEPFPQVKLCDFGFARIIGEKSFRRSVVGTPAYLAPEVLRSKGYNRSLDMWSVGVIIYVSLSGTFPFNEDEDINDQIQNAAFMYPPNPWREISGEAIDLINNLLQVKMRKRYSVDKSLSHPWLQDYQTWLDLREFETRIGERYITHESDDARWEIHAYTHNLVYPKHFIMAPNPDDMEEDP", "note": "Each line is one published result; the experiments were not run side by side."}
{"Structure (SMILES)": "c1ccc(CNc2nc(N3CCOc4ccccc43)nc3c2CCCC3)cc1", "test": "target engagement in cells, inhibitor, chemoproteomics", "conditions": "20 mM", "measurement": "inhibition", "result": "2.8%"}
{"Structure (SMILES)": "CNC(=O)Nc1ccc2c(c1)CC[C@@]21OC(=O)N(CC(=O)N(Cc2ccc(F)cc2)[C@@H](C)C(F)(F)F)C1=O", "test": "cell-free assay, competition with immobilised ligand", "conditions": "1 µM", "measurement": "remaining binding", "result": "100%"}
{"Structure (SMILES)": "O=C1Nc2ccc(Cl)cc2C1=Cc1cc(Cl)c(O)c(Cl)c1", "test": "cell-free assay", "conditions": "0.5 µM", "measurement": "remaining signal", "result": "80.7%"}
{"Structure (SMILES)": "CC(C)(O)[C@H]1CC[C@H](Nc2ccc3ncc(-c4cccc(C(F)(F)F)c4)n3n2)CC1", "test": "enzyme activity, inhibitor", "conditions": "1 µM", "measurement": "remaining activity", "result": "91.2%"}
{"Structure (SMILES)": "CN1CCC2(CC1)NC(=O)c1c(c3ccc(Cl)c(Cl)c3n1C)C2C#N (racemic)", "test": "thermal stability, DSF", "conditions": "10 µM", "measurement": "ΔTm", "result": "2 °C"}
{"Structure (SMILES)": "CCCCN(CCCC)C(=O)CN1C[C@@H](c2cc(OC)c3c(c2)OCO3)[C@H](C(=O)O)[C@H]1CC(C)(C)CCC", "test": "cell-free assay, competition with immobilised ligand", "conditions": "1 µM", "measurement": "remaining binding", "result": "100%"}
{"Structure (SMILES)": "O=C1NC(=O)c2cc(Nc3ccc(F)cc3)c(Nc3ccc(F)cc3)cc21", "test": "cell-free assay", "conditions": "0.5 µM", "measurement": "remaining signal", "result": "96.7%"}
{"Structure (SMILES)": "CC1(C)NC(=O)c2[nH]c3c(Cl)c(Cl)ccc3c2C1C#N (centres unmarked)", "test": "thermal stability, DSF", "conditions": "10 µM", "measurement": "ΔTm", "result": "0.8 °C"}
{"Structure (SMILES)": "CN1CC(Oc2cnc(C#N)cc2-c2ccn3nc(NC(=O)C4CC4)cc3c2)C1", "test": "enzyme activity, inhibitor", "conditions": "1 µM", "measurement": "inhibition", "result": "-13%"}
{"Structure (SMILES)": "N#CCCc1ccc2c(c1)-c1[nH]c3ccc([N+](=O)[O-])cc3c1CC(=O)N2", "test": "cell-free assay", "conditions": "0.5 µM", "measurement": "remaining signal", "result": "84%"}
{"Structure (SMILES)": "CC(C)(O)c1cncc(-c2nc3ccc(F)cc3n2C2CC2)c1", "test": "cell-free assay, competition with immobilised ligand", "conditions": "1 µM", "measurement": "remaining binding", "result": "100%"}
{"Structure (SMILES)": "Cn1c2c(Cl)c(Cl)ccc2c2cc(N)[nH]c(=O)c21", "test": "thermal stability, DSF", "conditions": "10 µM", "measurement": "ΔTm", "result": "1 °C"}
{"Structure (SMILES)": "CCCCNc1ncc2c(-c3ccc(F)cc3)nn(C[C@H]3CC[C@H](N)CC3)c2n1", "test": "target engagement in cells, inhibitor, chemoproteomics", "conditions": "20 mM", "measurement": "inhibition", "result": "48.7%"}
{"Structure (SMILES)": "O=C(NCc1ncc(C(F)(F)F)cc1Cl)c1ccc2c(c1)C1(CCS(=O)(=O)CC1)[C@H](C1CC1)N2S(=O)(=O)c1ccc(F)cc1", "test": "cell-free assay, competition with immobilised ligand", "conditions": "1 µM", "measurement": "remaining binding", "result": "100%"}
{"Structure (SMILES)": "CC(C)(C)c1nc2c(s1)c1nc(N)ncc1c1ccc(NS(=O)(=O)c3c(F)cccc3F)c(F)c12", "test": "enzyme activity, inhibitor, radiometric", "conditions": "1 µM", "measurement": "remaining activity", "result": "98%"}
{"Structure (SMILES)": "O=C(Nc1ccc(Oc2ccc(F)cc2)cc1)N1CCc2ncccc2[C@H]1c1ccc(F)cc1", "test": "cell-free assay, competition with immobilised ligand", "conditions": "1 µM", "measurement": "remaining binding", "result": "98%"}
{"Structure (SMILES)": "N#CC1c2c([nH]c3c(Cl)c(Cl)ccc23)C(=O)NC12CCCCC2 (racemic)", "test": "thermal stability, DSF", "conditions": "10 µM", "measurement": "ΔTm", "result": "0.9 °C"}
{"Structure (SMILES)": "CNc1cc(Oc2cc(C(=O)Nc3cc(N4CCN(C)CC4)cc(C(F)(F)F)c3)ccc2C)ncn1", "test": "target engagement in cells, inhibitor, chemoproteomics", "system": "Huh-7", "conditions": "1 µM", "measurement": "inhibition", "result": "-19.8%"}
{"Structure (SMILES)": "Cc1ccc(C(=O)NCc2ccsc2)cc1C#Cc1cn(C(C)C)c2ncnc(N)c12", "test": "enzyme activity, inhibitor", "conditions": "1 µM", "measurement": "activity vs control", "result": "101%"}
{"Structure (SMILES)": "CSc1cccnc1N1CCN(Cc2nc3ccccc3[nH]2)CC1", "test": "cell-free assay, competition with immobilised ligand", "conditions": "1 µM", "measurement": "remaining binding", "result": "100%"}
{"Structure (SMILES)": "COc1cc2ncnc(Nc3ccc(Oc4ccccc4)c(C)c3C)c2cc1OC", "test": "enzyme activity, inhibitor", "conditions": "1 µM", "measurement": "inhibition", "result": "8%"}
{"Structure (SMILES)": "CC(C)CC(=O)N1CCc2nc(-c3ccc(Br)cc3)nc(N(C)Cc3ccccc3)c2C1", "test": "cell-free assay, competition with immobilised ligand", "conditions": "0.1 µM", "measurement": "remaining binding", "result": "100%"}
{"Structure (SMILES)": "O=C(Nc1cnn(-c2csc(C(=O)NC3COC3)c2)c1)Nc1c(F)cccc1Cl", "test": "enzyme activity, inhibitor", "conditions": "5 µM", "measurement": "remaining activity", "result": "105%"}
